# In ChEMBL document CHEMBL2157917, “Targeting conserved water molecules: design of 4-aryl-5-cyanopyrrolo[2,3-d]pyrimidine Hsp90 inhibitors using fragment-based screening and structure-based optimization” (Bioorg Med Chem, 2012):
# Values joined by “and” are separate entries in the source; they are usually repeats but may differ in a detail not shown here. Equal values may be shown once.
# Assays:
# [1] = biological target: Heat shock protein HSP 90-beta (Homo sapiens, UniProt P08238); experiment: Inhibition of fluorescently labeled VER51001 binding to full length human HSP90beta after 30 mins by fluorescence polarization assay
# Chain of Heat shock protein HSP 90-beta (P08238 whole entry, the tested form may be a part): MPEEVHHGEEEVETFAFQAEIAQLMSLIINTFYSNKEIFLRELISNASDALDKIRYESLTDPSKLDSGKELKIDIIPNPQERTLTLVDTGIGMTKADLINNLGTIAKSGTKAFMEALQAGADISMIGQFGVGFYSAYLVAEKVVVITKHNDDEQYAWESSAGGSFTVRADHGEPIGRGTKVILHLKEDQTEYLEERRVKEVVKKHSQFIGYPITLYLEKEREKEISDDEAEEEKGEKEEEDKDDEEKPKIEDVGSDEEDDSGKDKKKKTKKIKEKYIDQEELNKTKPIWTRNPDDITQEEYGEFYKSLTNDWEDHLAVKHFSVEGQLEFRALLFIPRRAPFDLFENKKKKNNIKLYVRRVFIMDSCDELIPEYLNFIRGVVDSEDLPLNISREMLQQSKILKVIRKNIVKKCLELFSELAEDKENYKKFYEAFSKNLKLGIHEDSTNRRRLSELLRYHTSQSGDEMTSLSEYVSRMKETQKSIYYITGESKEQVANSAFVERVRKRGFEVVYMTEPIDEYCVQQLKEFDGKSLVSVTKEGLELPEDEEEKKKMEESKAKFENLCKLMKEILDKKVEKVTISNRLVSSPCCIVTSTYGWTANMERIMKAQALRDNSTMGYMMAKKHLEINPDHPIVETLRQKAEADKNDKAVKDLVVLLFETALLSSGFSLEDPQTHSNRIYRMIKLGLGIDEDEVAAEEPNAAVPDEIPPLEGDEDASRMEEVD
# [2] = Binding affinity to hexa His-tagged HSP90 (9-236 aminoacids) by SPR assay
# In short: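 NTA chip charged with 0.5 mM Ni2+, then 100 nM His-tagged HSP90 captured to about 1500 RU. Running buffer 10 mM HEPES pH 7.4, 150 mM NaCl, EDTA, 0.05% Tween-20, 1% DMSO. Surface was reloaded for each concentration. Double-referenced sensorgrams were fitted globally to a single-step kinetic model.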
# [3] = Binding affinity to HSP90 after 30 mins by ITC assay
# In short: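 Isothermal titration calorimetry at 25 °C with stirring at 1000 rpm. Ligands came from a 20 mM DMSO stock and were run in dialysis buffer with 1% DMSO. Ligand 10 µM in the cell, protein 100–200 µM in the syringe, 8–16 injections at 300 s spacing. One-site fit.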
# [4] = tested on: BT-474; experiment: Antiproliferative activity against human BT474 cells after 4 days by SRB method; format: functional; conditions: BT-474, 96 h
# [5] = tested on: HCT-116; experiment: Antiproliferative activity against human HCT116 cells after 4 days by SRB method; format: functional; conditions: HCT-116, 96 h
# [6] = tested on: MDA-MB-468; experiment: Antiproliferative activity against human MDA-MB-468 cells after 4 days by SRB method; format: functional; conditions: MDA-MB-468, 96 h
# [7] = biological target: T1, Voltage-gated inwardly rectifying potassium channel KCNH2 (Homo sapiens, UniProt Q12809); experiment: Displacement of [3H]-dofetilide from human ERG
# T1 sequence (Q12809 whole entry): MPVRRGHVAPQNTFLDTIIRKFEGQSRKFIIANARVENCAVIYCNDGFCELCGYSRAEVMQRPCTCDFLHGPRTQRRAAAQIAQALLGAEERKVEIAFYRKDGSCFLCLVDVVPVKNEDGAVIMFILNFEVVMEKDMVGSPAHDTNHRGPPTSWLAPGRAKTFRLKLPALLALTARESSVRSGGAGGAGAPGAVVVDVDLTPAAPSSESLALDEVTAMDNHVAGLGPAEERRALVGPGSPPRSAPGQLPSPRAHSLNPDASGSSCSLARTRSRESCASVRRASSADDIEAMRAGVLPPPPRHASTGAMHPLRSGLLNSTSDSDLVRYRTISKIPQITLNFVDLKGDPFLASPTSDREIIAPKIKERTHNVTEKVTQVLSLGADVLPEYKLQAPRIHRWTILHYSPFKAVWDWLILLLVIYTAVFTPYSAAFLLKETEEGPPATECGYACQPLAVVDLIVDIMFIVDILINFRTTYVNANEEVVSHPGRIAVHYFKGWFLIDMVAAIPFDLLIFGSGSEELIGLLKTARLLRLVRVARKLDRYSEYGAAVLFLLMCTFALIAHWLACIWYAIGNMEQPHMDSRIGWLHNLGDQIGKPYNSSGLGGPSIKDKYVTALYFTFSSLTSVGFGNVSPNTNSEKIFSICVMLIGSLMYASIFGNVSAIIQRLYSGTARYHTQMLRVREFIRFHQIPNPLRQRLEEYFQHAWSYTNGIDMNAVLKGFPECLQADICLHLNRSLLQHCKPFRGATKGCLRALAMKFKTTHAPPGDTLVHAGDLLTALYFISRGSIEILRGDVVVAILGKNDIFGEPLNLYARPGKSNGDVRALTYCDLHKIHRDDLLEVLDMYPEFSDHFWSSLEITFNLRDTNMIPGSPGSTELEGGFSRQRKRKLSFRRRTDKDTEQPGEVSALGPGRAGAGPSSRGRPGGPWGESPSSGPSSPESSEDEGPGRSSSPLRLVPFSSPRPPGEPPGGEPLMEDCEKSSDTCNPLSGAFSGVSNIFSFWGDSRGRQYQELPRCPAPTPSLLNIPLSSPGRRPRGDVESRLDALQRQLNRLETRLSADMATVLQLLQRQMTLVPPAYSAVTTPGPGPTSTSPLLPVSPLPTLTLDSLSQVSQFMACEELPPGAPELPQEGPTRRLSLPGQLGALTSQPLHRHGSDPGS
# [8] = biological target: T1, Voltage-gated inwardly rectifying potassium channel KCNH2; experiment: Inhibition of human ERG expressed in HEK293 cells by voltage-clamp method; format: cell-based
# [9] = AUC (0 to infinity) in Balb-C mouse plasma at 5 mg/kg, po; format: ADME, organism-based; parameters: time infinity, dose 5 mg/kg, route oral
# [10] = Half life in Balb-C mouse plasma at 5 mg/kg, po; format: ADME, organism-based; parameters: dose 5 mg/kg, route oral
# [11] = Cmax in Balb-C mouse plasma at 5 mg/kg, po; format: ADME, organism-based; parameters: dose 5 mg/kg, route oral
# [12] = Tmax in Balb-C mouse plasma at 5 mg/kg, po; format: ADME, organism-based; parameters: dose 5 mg/kg, route oral
# [13] = AUC (0 to infinity) in Balb-C mouse muscle at 5 mg/kg, po; format: ADME, organism-based, Muscle tissue; parameters: time infinity, dose 5 mg/kg, route oral
# [14] = Half life in Balb-C mouse muscle at 5 mg/kg, po; format: ADME, organism-based, Muscle tissue; parameters: dose 5 mg/kg, route oral
# [15] = Cmax in Balb-C mouse muscle at 5 mg/kg, po; format: ADME, organism-based, Muscle tissue; parameters: dose 5 mg/kg, route oral
# [16] = Tmax in Balb-C mouse muscle at 5 mg/kg, po; format: ADME, organism-based, Muscle tissue; parameters: dose 5 mg/kg, route oral
# [17] = Ratio of drug level in muscle to plasma of Balb-C mouse at 5 mg/kg, po; format: ADME, organism-based; parameters: dose 5 mg/kg, route oral
# [18] = AUC (0 to infinity) in Balb-C mouse kidney at 5 mg/kg, po; format: ADME, organism-based; parameters: time infinity, dose 5 mg/kg, route oral
# [19] = Half life in Balb-C mouse kidney at 5 mg/kg, po; format: ADME, organism-based; parameters: dose 5 mg/kg, route oral
# [20] = Cmax in Balb-C mouse kidney at 5 mg/kg, po; format: ADME, organism-based; parameters: dose 5 mg/kg, route oral
# [21] = Tmax in Balb-C mouse kidney at 5 mg/kg, po; format: ADME, organism-based; parameters: dose 5 mg/kg, route oral
# [22] = Ratio of drug level in kidney to plasma of Balb-C mouse at 5 mg/kg, po; format: ADME, organism-based; parameters: dose 5 mg/kg, route oral
# [23] = tested on: UGT; experiment: Intrinsic clearance in human liver microsomes assessed as UGT-mediated glucuronidation after 30 mins by LC-MS/MS analysis; format: ADME, Microsome; conditions: read-out: CLH
# [24] = tested on: UGT; experiment: Intrinsic clearance in human liver microsomes assessed as UGT-mediated glucuronidation extraction ratio after 30 mins by LC-MS/MS analysis; format: ADME, Microsome; conditions: read-out: ERH
# [25] = AUC (0 to 2 hrs ) in Balb-C mouse plasma at 5 mg/kg, po; format: ADME, organism-based; parameters: time < 2 hr, dose 5 mg/kg, route oral
# [26] = AUC (0 to 2 hrs ) in Balb-C mouse kidney at 5 mg/kg, po; format: ADME, organism-based; parameters: time < 2 hr, dose 5 mg/kg, route oral
Ki [1] [nM],Kd [2] [nM],GI50 [4] [nM],GI50 [5] [nM],GI50 [6] [nM],Compound,also measured
4070,4260,,,,CNc1nc(-c2ccc(F)cc2C)c2c(C#N)c[nH]c2n1,Kd [3]: 3690 nM
< 1,,45,153,124,COc1cc(Cl)c(-c2nc(SCC(=O)NCC(F)(F)F)nc3[nH]cc(C#N)c23)cc1OC,
> 200000,> 100000,,,,CSc1nc(-c2ccc(C)cc2C)c2cc[nH]c2n1,
2640,55000,,,,CSc1nc(-c2ccc(C)cc2C)c2c(C(F)(F)F)c[nH]c2n1,
< 1,,102,1160,236,COc1cc(Cl)c(-c2nc(SCC(=O)NC3CC3)nc3[nH]cc(C#N)c23)cc1O,
< 1,,121,50,84,COc1cc(Cl)c(-c2nc(SCC(=O)NC(C)(C)C)nc3[nH]cc(C#N)c23)cc1OC,
< 1,,84,65,77,CCOc1cc(-c2nc(SCC(=O)NC(C)C)nc3[nH]cc(C#N)c23)c(Cl)cc1OC,
> 200000,> 100000,,,,CSc1nc(-c2ccc(C#N)cc2)c2cc[nH]c2n1,
12,,47,,,COc1cc(Cl)c(-c2nc(SC)nc3[nH]cc(C#N)c23)cc1OCCN1CCC(F)(F)C1,
< 1,,80,,,CCN(CC)CCSc1nc(-c2cc(OC)c(C#N)cc2Cl)c2c(C#N)c[nH]c2n1,
1720,2220,,,,CCc1nc(-c2ccc(F)cc2C)c2c(C#N)c[nH]c2n1,Kd [3]: 1830 nM
24500,> 20000,,,,CSc1nc(-c2ccc(C#N)cc2)c2nc[nH]c2n1,
661,> 20000,,,,CSc1nc(-c2ccc(Cl)cc2C)c2nc[nH]c2n1,
< 1,,72,,,CCN(CC)CCSc1nc(-c2cc(OC)c(Cl)cc2Cl)c2c(C#N)c[nH]c2n1,
4,,48,,,CSc1nc(-c2cc(OCCN3CCCC3)c(Cl)cc2Cl)c2c(C#N)c[nH]c2n1,
> 200000,> 100000,,,,CSc1nc(-c2ccc(F)cc2C)c2c(C(N)=O)c[nH]c2n1,
< 1,,21,172,28,COc1cc(Cl)c(-c2nc(SCC(=O)N3CCC3)nc3[nH]cc(C#N)c23)cc1O,
62,,2010,,,CCN(CC)CCOc1nc(-c2cc(OC)c(Cl)cc2Cl)c2c(C#N)c[nH]c2n1,
> 200000,> 100000,,,,CSc1nc(-c2ccc(F)cc2C)c2cc[nH]c2n1,
< 1,,31,28,35,COc1cc(Cl)c(-c2nc(SCC(=O)N3CCC3)nc3[nH]cc(C#N)c23)cc1OC,
2,,85,728,183,COc1cc(Cl)c(-c2nc(SCC(=O)NCCF)nc3[nH]cc(C#N)c23)cc1O,
172,,388,,,COc1cc(Cl)c(-c2nc(SC(C)C)nc3[nH]cc(C#N)c23)cc1OCCN1CCC(F)(F)C1,
< 1,,56,42,33,CNC(=O)CSc1nc(-c2cc(OC)c(OC)cc2Cl)c2c(C#N)c[nH]c2n1,

Ki [1] [nM],Kd [2] [nM],GI50 [4] [nM],GI50 [5] [nM],GI50 [6] [nM],Compound,also measured
< 1,,81,81,102,COc1cc(Cl)c(-c2nc(SCC(=O)NC(C)C)nc3[nH]cc(C#N)c23)cc1OC,
> 200000,> 20000,,,,CSc1nc(-c2ccc(C)cc2C)c2c(Br)c[nH]c2n1,
2830,1880,,,,Cc1ccc(-c2ncnc3[nH]cc(C#N)c23)c(C)c1,Kd [3]: 1620 nM
< 1,,69,60,62,COc1cc(Cl)c(-c2nc(SCC(=O)NC3CC3)nc3[nH]cc(C#N)c23)cc1OC,
3,,161,238,178,COc1cc(Cl)c(-c2nc(SCC(=O)NC(C)C)nc3[nH]cc(C#N)c23)cc1O,
195,,,,,CSc1nc(-c2ccc(C)cc2C)c2c(C#N)c[nH]c2n1,Kd [3]: 156 nM
628,2810,,,,COc1nc(-c2ccc(F)cc2C)c2c(C#N)c[nH]c2n1,Kd [3]: 725 nM
204,1220,,,,CSc1nc(-c2ccc(C#N)cc2)c2c(C#N)c[nH]c2n1,
8,,78,,,CCN(CC)CCOc1cc(-c2nc(SCC(=O)NC)nc3[nH]cc(C#N)c23)c(Cl)cc1Cl,IC50 [7]: 3140 nM; IC50 [8]: 17800 nM
5,,136,98,178,COc1cc(Cl)c(-c2nc(SCC(=O)NCCF)nc3[nH]cc(C#N)c23)cc1OC,
2,,31,,,CCN(CC)CCOc1cc(-c2nc(SC)nc3[nH]cc(C#N)c23)c(Cl)cc1Cl,
< 1,,20,131,23,COc1cc(Cl)c(-c2nc(SCC(=O)N(C)C)nc3[nH]cc(C#N)c23)cc1O,IC50 [7]: > 30000 nM; IC50 [8]: > 30000 nM; Cmax [11]: 25 nM and 11 ng/mL; Tmax [12]: 15 min; Cmax [20]: 31 ng/mL and 72 nM; Tmax [21]: 30 min; Kp [22]: 2.6; hepatic extraction ratio at 0.5 h [24]: 0.8; microsomal CLint [23]: 73 µL/min/mg; AUC(0-t) at 2 h [25]: 16 ng·h/mL; AUC(0-t) at 2 h [26]: 41 ng·h/mL
358,430,,,,CSc1nc(-c2ccc(F)cc2C)c2c(C#N)c[nH]c2n1,Kd [3]: 251 nM
2,,141,42,59,CCNC(=O)CSc1nc(-c2cc(OC)c(OC)cc2Cl)c2c(C#N)c[nH]c2n1,
3,,31,,,COc1cc(Cl)c(-c2nc(SC)nc3[nH]cc(C#N)c23)cc1OCCN1CC[C@H](F)C1,
< 1,,44,40,64,CCNC(=O)CSc1nc(-c2cc(OCC)c(OC)cc2Cl)c2c(C#N)c[nH]c2n1,
5230,38000,,,,CSc1nc(-c2ccc(C)cc2C)c2c(C#N)n[nH]c2n1,
> 200000,19300,,,,CSc1nc(-c2ccc(C)cc2C)c2c(C)c[nH]c2n1,
7,,26,,,CCN(CC)CCSc1nc(-c2cc(OC)c(OC)cc2Cl)c2c(C#N)c[nH]c2n1,
> 50000,> 100000,,,,CSc1nc(-c2ccc(C)cc2C)c2c(C3CC3)c[nH]c2n1,
< 1,,25,20,23,CCOc1cc(-c2nc(SCC(=O)NC3CC3)nc3[nH]cc(C#N)c23)c(Cl)cc1OC,
< 1,,128,117,152,COc1cc(Cl)c(-c2nc(SCC(=O)NC(C)(C)C)nc3[nH]cc(C#N)c23)cc1O,
12800,2300,,,,CSc1nc(-c2ccc(F)cc2C)c2nc[nH]c2n1,Kd [3]: 2730 nM

Compound,Ki [1] [nM],Kd [2] [nM],GI50 [4] [nM],GI50 [5] [nM],GI50 [6] [nM],also measured
COc1cc(Cl)c(-c2nc(SCC(=O)N(C)C)nc3[nH]cc(C#N)c23)cc1OC,< 1,,34,32,30,Kd [3]: < 3 nM; IC50 [7]: > 30000 nM; IC50 [8]: > 30000 nM; AUC(0-inf) [9]: 297 ng·h/mL; half-life [10]: 84 min; Cmax [11]: 553 nM and 239 ng/mL; Tmax [12]: 15 min; AUC(0-inf) [13]: 231 ng·h/mL; half-life [14]: 144 min; Cmax [15]: 158 nM and 68 ng/mL; Tmax [16]: 15 min; Kp [17]: 0.8; AUC(0-inf) [18]: 6920 ng·h/mL; half-life [19]: 72 min; Cmax [20]: 12.5 µM and 5390 ng/mL; Tmax [21]: 15 min; Kp [22]: 23.3; microsomal CLint [23]: 4 µL/min/mg
